# Results as given in ChEMBL document CHEMBL2163344, “Immunomodulatory properties of novel nucleotide oligomerization domain 2 (nod2) agonistic desmuramyldipeptides” (J Med Chem, 2012).
# The source made the active and inactive calls. No cut-off for these calls is given here.
# Key:
# Type in all cases: functional, cell-based
# PBMC [1] = assay: Immunomodulatory activity in human PBMCs assessed as reduction in PMA/ionomycin-induced TNFalpha release at 20 uM incubated for 18 hrs by multiplexed cytokine assay
# Outline: (§1)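 Ficoll-isolated human PBMC, 1 × 10^6 cells per well, treated with 20 μM compound (DMSO ≤0.1%) plus PMA 3.33 ng/mL and ionomycin 500 nM for 18 h at 37 °C, 5% CO2. Cell-free supernatant cytokines measured by CBA human inflammatory kit on a flow cytometer against recombinant standards. Reported as % of PMA/ionomycin-only release; duplicates, three experiments, three donors.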
# PBMC [2] = assay: Immunomodulatory activity in human PBMCs assessed as increase in PMA/ionomycin-induced IL8 release at 0.2 to 200 uM incubated for 18 hrs by multiplexed cytokine assay
# Outline: (§2)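 Human PBMC stimulated with PMA 3.33 ng/mL and ionomycin 500 nM plus compound at 0.2, 2, 20 or 200 μM for 18 h. Supernatant cytokines quantified by cytometric bead array. Compared with PMA/ionomycin-only cells; two independent experiments in duplicate, two donors, mean ± SD.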
# PBMC [3] = assay: Immunomodulatory activity in human PBMCs assessed as increase in PMA/ionomycin-induced IL10 release at 20 uM incubated for 4 to 40 hrs by multiplexed cytokine assay
# Outline: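 PBMC time course: 20 μM compound with PMA 3.33 ng/mL and ionomycin 500 nM. Supernatants collected at 4, 18 and 40 h and cytokines read by cytometric bead array. Compared with PMA/ionomycin-only control; two independent experiments in duplicate, two donors.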
# PBMC [4] = assay: Immunomodulatory activity in human PBMCs assessed as increase in PMA/ionomycin-induced TNFalpha release at 20 uM by multiplexed cytokine assay; conditions: TDE = time-dependent effect; outline: as §1
# PBMC [5] = assay: Immunomodulatory activity in human PBMCs assessed as increase in PMA/ionomycin-induced TNFalpha release incubated for 18 hrs by multiplexed cytokine assay; outline: as §1
# PBMC [6] = assay: Immunomodulatory activity in human PBMCs assessed as increase in PMA/ionomycin-induced IL10 release at 0.2 to 200 uM incubated for 18 hrs by multiplexed cytokine assay; outline: as §2
# PBMC [7] = assay: Immunomodulatory activity in human PBMCs assessed as increase in PMA/ionomycin-induced IL-12p70 release incubated for 18 hrs by multiplexed cytokine assay
# PBMC [8] = assay: Immunomodulatory activity in human PBMCs assessed as increase in PMA/ionomycin-induced IL-12p70 release at 20 uM by multiplexed cytokine assay; conditions: TDE = time-dependent effect; outline: as §1
# PBMC [9] = assay: Immunomodulatory activity in human PBMCs assessed as increase in PMA/ionomycin-induced IL-1beta release incubated for 18 hrs by multiplexed cytokine assay
Structure (SMILES),Activity (PBMC [1]),Activity (PBMC [2]),Activity (PBMC [3]),Activity (PBMC [4]),Activity (PBMC [5]),Activity (PBMC [6]),Activity (PBMC [7]),Activity (PBMC [8]),Activity (PBMC [9])
CCOC(=O)CC[C@@H](NC(=O)[C@H](C)NC(=O)CNC(=O)c1cc2ccccc2[nH]1)C(N)=O,Active,–,–,–,–,–,–,–,–
CCCCOC(=O)[C@@H](CCC(N)=O)NC(=O)[C@H](C)NC(=O)[C@@H](C)O[C@H]1[C@H](O)[C@@H](CO)OC(O)[C@@H]1NC(C)=O (some centres not stated) [MURABUTIDE],–,inactive,inactive,tde,Dose-dependent effect,inactive,Dose-dependent effect,tde,Dose-dependent effect
CCOC(=O)CC[C@@H](NC(=O)[C@H](C)NC(=O)CNC(=O)c1cc2ccccc2[nH]1)C(=O)OCC,–,inactive,inactive,tde,Dose-dependent effect,inactive,Dose-dependent effect,tde,Dose-dependent effect
